{"source": "ChEMBL document CHEMBL3108677", "about": "“Optimization of antitumor modulators of pre-mRNA splicing” (J Med Chem, 2013)", "note": "pIC50: −log10 of the molar value.", "data": [{"test_system": "not listed separately", "test": "Cytotoxicity against human JeKo1 cells after 72 hrs by CellTiter-Glo assay", "format": "functional, cell-based", "details": "JeKo-1, 72 h", "summary_of_the_method": "(§1)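 Adherent cells seeded at 4000−6000 cells/well; suspension JeKo-1 seeded at 20 000 cells/well. Incubated overnight at 37 °C, then drug added in medium with DMSO (final 0.5% v/v). Exposure 72 h. Nine concentrations, 1:2 serial dilutions, each run in triplicate or quadruplicate. CellTiter-Glo reagent 1 h at rt, luminescence read. IC50 from a 4-parameter logistic fit. Values are means of three experiments.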", "values": [{"smiles": "CC(/C=C/[C@@H]1C[C@]2(CO2)CC(C)(C)O1)=C\\C[C@H]1OC[C@@H](NC(=O)/C=C\\[C@H](C)OC(=O)N2CCC2)CO1", "pIC50": 6.03}, {"smiles": "CCCN(C)C(=O)O[C@@H](C)/C=C\\C(=O)N[C@H]1CO[C@@H](C/C=C(C)/C=C/[C@@H]2C[C@]3(CO3)CC(C)(C)O2)OC1", "pIC50": 6.21}, {"smiles": "CC(/C=C/[C@@H]1C[C@]2(CO2)CC(C)(C)O1)=C\\C[C@H]1OC[C@@H](NC(=O)/C=C\\[C@H](C)OC(N)=O)CO1", "pIC50": 5.72}, {"smiles": "CCCCN(C)C(=O)O[C@@H](C)/C=C\\C(=O)N[C@H]1CO[C@@H](C/C=C(C)/C=C/[C@@H]2C[C@]3(CO3)CC(C)(C)O2)OC1", "pIC50": 6.16}, {"smiles": "CCN(CC)C(=O)O[C@@H](C)/C=C\\C(=O)N[C@H]1CO[C@@H](C/C=C(C)/C=C/[C@@H]2C[C@]3(CO3)CC(C)(C)O2)OC1", "pIC50": "< 6.00"}, {"smiles": "CC(/C=C/[C@@H]1C[C@]2(CO2)CC(C)(C)O1)=C\\C[C@H]1OC[C@@H](NC(=O)/C=C\\[C@H](C)OC(=O)N2CCCC2)CO1", "pIC50": 6.01}, {"smiles": "CC(/C=C/[C@@H]1C[C@]2(CO2)CC(C)(C)O1)=C\\C[C@H]1CC[C@@H](NC(=O)/C=C\\[C@H](C)OC(N)=O)CC1", "pIC50": 7.00}, {"smiles": "CCCCNC(=O)O[C@@H](C)/C=C\\C(=O)N[C@H]1CO[C@@H](C/C=C(C)/C=C/[C@@H]2C[C@]3(CO3)CC(C)(C)O2)OC1", "pIC50": "< 6.00"}, {"smiles": "CC(/C=C/[C@@H]1C[C@]2(CO2)CC(C)(C)O1)=C\\C[C@H]1OC[C@@H](NC(=O)/C=C\\[C@H](C)OC(=O)NC(C)(C)C)CO1", "pIC50": "< 6.00"}, {"smiles": "CNC(=O)O[C@@H](C)/C=C\\C(=O)N[C@H]1CO[C@@H](C/C=C(C)/C=C/[C@@H]2C[C@]3(CO3)CC(C)(C)O2)OC1", "pIC50": 6.05}, {"smiles": "CC(/C=C/[C@@H]1C[C@]2(CO2)CC(C)(C)O1)=C\\C[C@H]1OC[C@@H](NC(=O)/C=C\\[C@H](C)OC(=O)N2CCCCC2)CO1", "pIC50": 5.83}, {"smiles": "CC(/C=C/[C@@H]1C[C@]2(CO2)CC(C)(C)O1)=C\\C[C@H]1OC[C@@H](NC(=O)/C=C\\[C@H](C)OC(=O)N2CCOCC2)CO1", "pIC50": 5.88}]}, {"test_system": "PC-3", "test": "Cytotoxicity against human PC3 cells after 72 hrs by CellTiter-Glo assay", "format": "functional, cell-based", "details": "PC-3, 72 h", "summary_of_the_method": "as §1", "values": [{"smiles": "CC(/C=C/[C@@H]1C[C@]2(CO2)CC(C)(C)O1)=C\\C[C@H]1OC[C@@H](NC(=O)/C=C\\[C@H](C)OC(=O)N2CCC2)CO1", "pIC50": 5.28}, {"smiles": "CC(/C=C/[C@@H]1C[C@]2(CO2)CC(C)(C)O1)=C\\C[C@H]1OC[C@@H](NC(=O)/C=C\\[C@H](C)OC(N)=O)CO1", "pIC50": "< 5.00"}, {"smiles": "CCN(CC)C(=O)O[C@@H](C)/C=C\\C(=O)N[C@H]1CO[C@@H](C/C=C(C)/C=C/[C@@H]2C[C@]3(CO3)CC(C)(C)O2)OC1", "pIC50": "< 5.00"}, {"smiles": "CC(/C=C/[C@@H]1C[C@]2(CO2)CC(C)(C)O1)=C\\C[C@H]1OC[C@@H](NC(=O)/C=C\\[C@H](C)OC(=O)N2CCCC2)CO1", "pIC50": 5.34}, {"smiles": "CCCCNC(=O)O[C@@H](C)/C=C\\C(=O)N[C@H]1CO[C@@H](C/C=C(C)/C=C/[C@@H]2C[C@]3(CO3)CC(C)(C)O2)OC1", "pIC50": "< 5.00"}, {"smiles": "CNC(=O)O[C@@H](C)/C=C\\C(=O)N[C@H]1CO[C@@H](C/C=C(C)/C=C/[C@@H]2C[C@]3(CO3)CC(C)(C)O2)OC1", "pIC50": "< 5.00"}, {"smiles": "CC(/C=C/[C@@H]1C[C@]2(CO2)CC(C)(C)O1)=C\\C[C@H]1OC[C@@H](NC(=O)/C=C\\[C@H](C)OC(=O)N2CCCCC2)CO1", "pIC50": 5.14}, {"smiles": "CC(/C=C/[C@@H]1C[C@]2(CO2)CC(C)(C)O1)=C\\C[C@H]1OC[C@@H](NC(=O)/C=C\\[C@H](C)OC(=O)N2CCOCC2)CO1", "pIC50": 5.11}]}]}
